In ChEMBL document CHEMBL3044709, “Antimicrobial furostanol saponins from the seeds of Capsicum annuum L. var. acuminatum” (2002):
Values after ≈ are worked out from the molar mass of the structure shown.

Assays:
Type in all cases: functional
Escherichia coli [1] = assay: Antimicrobial activity against Escherichia coli DSM 682 after 48 hr by agar dilution method; settings: DSM 682, 48 h
Outline: (§1)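 Agar dilution on standard plate count agar: 0.5 mL of a 2-fold serial dilution of sample mixed into 9.5 mL medium, poured into Petri dishes, organism streaked on the surface. Incubated at 28 °C (36 and 48 h). MIC is the lowest tested concentration with no visible growth.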

Escherichia coli [2] = assay: Antimicrobial activity against Escherichia coli ATCC 35346 after 48 hr by agar dilution method; settings: ATCC 35346, 48 h; outline: as §1
Stutzerimonas stutzeri = assay: Antimicrobial activity against Pseudomonas stutzeri ATCC 962 after 48 hr by agar dilution method; settings: ATCC 962, 48 h; outline: as §1
Pseudomonas aeruginosa = assay: Antimicrobial activity against Pseudomonas aeruginosa DSM 1117 after 48 hr by agar dilution method; settings: DSM 1117, 48 h; outline: as §1
[3] = tested on: Limosilactobacillus fermentum; assay: Antimicrobial activity against Lactobacillus fermentum DSM 20052 after 48 hr by agar dilution method; settings: DSM 20052, 48 h; outline: as §1
Lacticaseibacillus casei = assay: Antimicrobial activity against Lactobacillus casei DSM 20011 after 48 hr by agar dilution method; settings: DSM 20011, 48 h; outline: as §1
[4] = tested on: Lactiplantibacillus plantarum; assay: Antimicrobial activity against Lactobacillus plantarum DSM 20174 after 48 hr by agar dilution method; settings: DSM 20174, 48 h; outline: as §1
[5] = tested on: Lacticaseibacillus rhamnosus; assay: Antimicrobial activity against Lactobacillus rhamnosus DSM 20021 after 48 hr by agar dilution method; settings: DSM 20021, 48 h; outline: as §1
Bacillus cereus = assay: Antimicrobial activity against Bacillus cereus DSM 345 after 48 hr by agar dilution method; settings: DSM 345, 48 h; outline: as §1
Micrococcus luteus = assay: Antimicrobial activity against Micrococcus luteus DSM 348 after 48 hr by agar dilution method; settings: DSM 348, 48 h; outline: as §1
Staphylococcus aureus = assay: Antimicrobial activity against Staphylococcus aureus subsp. aureus DSM 346 after 48 hr by agar dilution method; settings: DSM 346, 48 h; outline: as §1
[6] = tested on: Staphylococcus epidermidis; assay: Antimicrobial activity against Staphylococcus epidermidis DSM 1798 after 48 hr by agar dilution method; settings: DSM 1798, 48 h; outline: as §1
Bacillus licheniformis = assay: Antimicrobial activity against Bacillus licheniformis DSM 13=ATCC 14580 after 48 hr by agar dilution method; settings: DSM 13 = ATCC 14580, 48 h; outline: as §1
Aspergillus fumigatus = assay: Antimicrobial activity against Aspergillus fumigatus ATCC 1028 after 48 hr by agar dilution method; settings: ATCC 1028, 48 h
Outline: (§2)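 Fungi tested by agar dilution in malt agar. Serial 2-fold sample dilutions (0.5 mL) were mixed with 9.5 mL medium and plated, then streaked with the organism. Incubation at 28 °C for 36 and 48 h. MIC is the lowest tested concentration without growth.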

Bacillus subtilis = assay: Antimicrobial activity against Bacillus subtilis DSM 345 after 48 hr by agar dilution method; settings: DSM 345, 48 h; outline: as §1
Aspergillus flavus = assay: Antimicrobial activity against Aspergillus flavus ATCC 11655 after 48 hr by agar dilution method; settings: ATCC 11655, 48 h; outline: as §2
Aspergillus niger = assay: Antimicrobial activity against Aspergillus niger ATCC 1040 after 48 hr by agar dilution method; settings: ATCC 1040, 48 h; outline: as §2
Rhizopus arrhizus = assay: Antimicrobial activity against Rhizopus oryzae ATCC 56536 after 48 hr by agar dilution method; settings: ATCC 56536, 48 h; outline: as §2
Trichoderma viride = assay: Antimicrobial activity against Hypocrea rufa ATCC 28020 after 48 hr by agar dilution method; settings: ATCC 28020, 48 h; outline: as §2
Setophoma terrestris = assay: Antimicrobial activity against Setophoma terrestris ATCC 11321 after 48 hr by agar dilution method; settings: ATCC 11321, 48 h; outline: as §2
Penicillium expansum = assay: Antimicrobial activity against Penicillium expansum ATCC 7861 after 48 hr by agar dilution method; settings: ATCC 7861, 48 h; outline: as §2
[7] = tested on: Hanseniaspora guilliermondii; assay: Antimicrobial activity against Hanseniaspora guilliermondii CBS 465 after 48 hr by agar dilution method; settings: CBS 465, 48 h
Outline: (§3)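 Yeast peptone dextrose agar plates, each holding a 2-fold serial dilution of sample (0.5 mL into 9.5 mL medium). Yeast streaked onto the plates and incubated at 28 °C, read at 36 and 48 h. MIC is the lowest concentration tested showing no growth.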

Hanseniaspora uvarum [8] = assay: Antimicrobial activity against Hanseniaspora uvarum CBS 314 after 48 hr by agar dilution method; settings: CBS 314, 48 h; outline: as §3
Hanseniaspora vineae = assay: Antimicrobial activity against Hanseniaspora vineae CBS 2171 after 48 hr by agar dilution method; settings: CBS 2171, 48 h; outline: as §3
Hanseniaspora osmophila = assay: Antimicrobial activity against Hanseniaspora osmophila CBS 313 after 48 hr by agar dilution method; settings: CBS 313, 48 h; outline: as §3
Hanseniaspora uvarum [9] = assay: Antimicrobial activity against Hanseniaspora uvarum AP23 after 48 hr by agar dilution method; settings: Distaam AP23, 48 h; outline: as §3
Candida albicans = assay: Antimicrobial activity against Candida albicans CBS 562 after 48 hr by agar dilution method; settings: CBS 562, 48 h; outline: as §3
[10] = tested on: Schizosaccharomyces pombe; assay: Antimicrobial activity against Schizosaccharomyces pombe Diproval 106 after 48 hr by agar dilution method; settings: Diproval 106, 48 h; outline: as §3
Saccharomycodes ludwigii = assay: Antimicrobial activity against Saccharomycodes ludwigii Diproval 120 after 48 hr by agar dilution method; settings: Diproval 120, 48 h; outline: as §3
Saccharomyces cerevisiae [11] = assay: Antimicrobial activity against Saccharomyces cerevisiae Diproval 9109 after 48 hr by agar dilution method; settings: Diproval 9109, 48 h; outline: as §3
Saccharomyces cerevisiae [12] = assay: Antimicrobial activity against Saccharomyces cerevisiae Diproval 7070 after 48 hr by agar dilution method; settings: Diproval 7070, 48 h; outline: as §3
Saccharomyces cerevisiae [13] = assay: Antimicrobial activity against Saccharomyces cerevisiae Diproval 8167 after 48 hr by agar dilution method; settings: Diproval 8167, 48 h; outline: as §3
Saccharomyces cerevisiae [14] = assay: Antimicrobial activity against Saccharomyces cerevisiae Diproval 2439 after 48 hr by agar dilution method; settings: Diproval 2439, 48 h; outline: as §3
Saccharomyces cerevisiae [15] = assay: Antimicrobial activity against Saccharomyces cerevisiae Diproval 6073 after 48 hr by agar dilution method; settings: Diproval 6073, 48 h; outline: as §3
Saccharomyces cerevisiae [16] = assay: Antimicrobial activity against Saccharomyces cerevisiae Diproval 404 after 48 hr by agar dilution method; settings: Diproval 404, 48 h; outline: as §3
Enterococcus faecalis = assay: Antimicrobial activity against Enterococcus faecalis DSM 2570 after 48 hr by agar dilution method; settings: DSM 2570, 48 h; outline: as §1

MIC (Escherichia coli [1]): 1000 µg/mL (≈ 703 µM)
MIC (Escherichia coli [2]): 1000 µg/mL (≈ 703 µM)
MIC (Stutzerimonas stutzeri): > 1000 µg/mL
MIC (Pseudomonas aeruginosa): > 1000 µg/mL
MIC [3]: 1000 µg/mL (≈ 703 µM)
MIC (Lacticaseibacillus casei): 1000 µg/mL (≈ 703 µM)
MIC [5]: 1000 µg/mL (≈ 703 µM)
MIC (Bacillus cereus): 1000 µg/mL (≈ 703 µM)
MIC (Micrococcus luteus): > 1000 µg/mL
MIC (Staphylococcus aureus): > 1000 µg/mL
MIC [6]: > 1000 µg/mL
MIC (Bacillus licheniformis): > 1000 µg/mL
MIC (Aspergillus fumigatus): > 1000 µg/mL
MIC (Bacillus subtilis): > 1000 µg/mL
MIC (Aspergillus flavus): > 1000 µg/mL
MIC (Aspergillus niger): > 1000 µg/mL
MIC (Rhizopus arrhizus): 125 µg/mL (≈ 87.9 µM)
MIC (Trichoderma viride): 250 µg/mL (≈ 176 µM)
MIC (Setophoma terrestris): 250 µg/mL (≈ 176 µM)
MIC (Penicillium expansum): 500 µg/mL (≈ 352 µM)
MIC [7]: 12.5 µg/mL (≈ 8.79 µM)
MIC (Hanseniaspora uvarum [8]): 12.5 µg/mL (≈ 8.79 µM)
MIC (Hanseniaspora vineae): 12.5 µg/mL (≈ 8.79 µM)
MIC (Hanseniaspora osmophila): 25 µg/mL (≈ 17.6 µM)
MIC (Hanseniaspora uvarum [9]): 12.5 µg/mL (≈ 8.79 µM)
MIC (Candida albicans): 25 µg/mL (≈ 17.6 µM)
MIC [10]: 25 µg/mL (≈ 17.6 µM)
MIC (Saccharomycodes ludwigii): 12.5 µg/mL (≈ 8.79 µM)
MIC (Saccharomyces cerevisiae [11]): 25 µg/mL (≈ 17.6 µM)
MIC (Saccharomyces cerevisiae [12]): 25 µg/mL (≈ 17.6 µM)
MIC (Saccharomyces cerevisiae [13]): 25 µg/mL (≈ 17.6 µM)
MIC (Saccharomyces cerevisiae [14]): 25 µg/mL (≈ 17.6 µM)
MIC (Saccharomyces cerevisiae [15]): 25 µg/mL (≈ 17.6 µM)
MIC (Saccharomyces cerevisiae [16]): 25 µg/mL (≈ 17.6 µM)
MIC (Enterococcus faecalis): > 1000 µg/mL
SMILES: COC1(CC[C@@H](C)CO[C@@H]2O[C@H](CO)[C@@H](O)[C@H](O)[C@H]2O)O[C@H]2C[C@H]3[C@@H]4CC[C@H]5C[C@@H](O[C@@H]6O[C@H](CO)[C@H](O[C@@H]7O[C@H](CO)[C@@H](O)[C@H](O[C@@H]8O[C@H](CO)[C@@H](O)[C@H](O)[C@H]8O)[C@H]7O[C@@H]7O[C@H](CO)[C@@H](O)[C@H](O[C@@H]8O[C@H](CO)[C@@H](O)[C@H](O)[C@H]8O)[C@H]7O)[C@H](O)[C@H]6O)CC[C@]5(C)[C@H]4CC[C@]3(C)[C@H]2[C@@H]1C (stereo partly specified) [22-O-METHYLCAPSICOSIDE G]
MIC [4]: 1000 µg/mL (≈ 703 µM)
